Shown are actives, neighbours in structure and some others; about 3.6% of the full set was active somewhere.
EBNA-1 inh = EBNA-1 DNA-binding inhibitors, primary screen, biochemical, fluorescence polarization; inhibition, % at 14.8 µM; 0.34% of 300,000 active; in the data active means inhibition above about 28%
HCV NS3 hel inh = inhibitors of HCV NS3 helicase, primary screen, biochemical, Cy5 molecular beacon fluorescence. Hepatitis C virus NS3 helicase. NS3 helicase DNA unwinding. inhibition, % at 10.9 µM. 0.56% of 290,000 active;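 active means inhibition above the mean of all tested compounds plus 3 SD, set per campaign, cut at about 35% in these data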;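 further: 0% = DMSO wells and 100% = thioflavine S control wells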
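System: HCV NS3 helicase fragment; control set: DMSO and thioflavine S; technique: Cy5 fluorescence at 0 and 60 min, beacon hairpin quenching; reagent: beacon DNA duplex substrate plus ATP; replicates: singlicate; schedule: 1 h reaction at 25 °C, ATP-initiated; medium: MOPS buffer pH 6.5 with MgCl2, DTT, Tween20, BSA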
DNA FID counter = compounds displacing fluorescent DNA intercalator, primary screen, artefact control for HCV NS3 helicase inhibitor project, biochemical, FID fluorescence; DNA fluorescent intercalator displacement; AID 1845, 2009; inhibition, % at 7.9 µM; 0.17% of 290,000 active; in the data active means inhibition above about 37%;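 further: 0% = vehicle and 100% = reference compound; higher means more ethidium bromide displaced from hairpin DNA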
FGF22 binding = binders of human FGF22 protein, primary screen, FGF22 synaptogenesis inhibitor project, biophysical, thermal shift, single point; recombinant FGF22 thermal shift, SYPRO orange fluorescence; percent of sucrose octasulfate shift, DMSO zero; AID 651658, 2012; 1.5% of 340,000 active; activity (Tm shift, normalised), % at 9.99 µM;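 active means mean Tm shift, scaled 0 neutral to 100 positive control, at about 1.3% or above, every replicate too, limit read from the data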
Target sequence (Q9HCT0 whole entry, looked up): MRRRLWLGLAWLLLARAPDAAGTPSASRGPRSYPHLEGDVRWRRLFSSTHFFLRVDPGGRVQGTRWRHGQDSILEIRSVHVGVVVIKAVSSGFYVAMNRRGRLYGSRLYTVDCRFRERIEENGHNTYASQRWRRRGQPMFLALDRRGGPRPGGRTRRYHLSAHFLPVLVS
GRIN3A LBD mod = binders of NR3A ligand-binding domain, primary screen, biophysical, differential scanning fluorimetry, uHTS; NR3A LBD differential scanning fluorimetry, Tm shift; 0% = protein alone, 100% = glycine-bound protein; Glutamate receptor ionotropic, NMDA 3A (GRIN3A) ligand-binding domain; Tm shift relative to glycine control, % at 25 µM; 2.5% of 340,000 active;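 active means melting temperature shift of at least 10% of the positive control shift, at one fixed dose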
ZTA DNA inh = ZTA (EBV) inhibition in EBNA-1 counter-screen; P03206; ZTA-DNA binding, fluorescence polarization; inhibition, % at 11 µM; 0.15% of 320,000 active; AID 2234; in the data active means inhibition above about 33%
Target sequence (P03206 whole entry, looked up): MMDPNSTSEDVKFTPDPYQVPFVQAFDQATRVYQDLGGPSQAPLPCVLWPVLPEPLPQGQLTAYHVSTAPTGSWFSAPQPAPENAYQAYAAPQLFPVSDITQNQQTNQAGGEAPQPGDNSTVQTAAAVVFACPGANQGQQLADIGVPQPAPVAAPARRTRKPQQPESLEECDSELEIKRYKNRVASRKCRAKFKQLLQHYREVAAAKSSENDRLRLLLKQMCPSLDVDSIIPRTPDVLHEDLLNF
Active calls of the source: *; / = not tested or not shown.

SMILES	EBNA-1 inh	HCV NS3 hel inh	DNA FID counter	FGF22 binding	GRIN3A LBD mod	ZTA DNA inh
C[C@H](CO)N1C[C@H](C)[C@H](CN(C)C(=O)CN(C)C)Oc2cc(C#Cc3cccnc3)ccc2S1(=O)=O	/	/	/	1.1	/	/
O=C(N/N=C/c1ccc[nH]1)c1ccccc1OCc1ccccc1Cl	-0.9	6.2	-22.4	43.2*	-15.6	1.5
CNC[C@@H]1Oc2ccc(NC(=O)Nc3ccc(F)cc3)cc2CC(=O)N([C@H](C)CO)C[C@@H]1C	/	/	/	0.0	/	/
Cc1ccc(C)c2c1[nH]c1ccc([N+](=O)[O-])cc12	-0.6	0.2	22.4	/	35.3*	-6.7
COc1ccc(CCNC(=O)CN(c2cc([N+](=O)[O-])ccc2OC)S(C)(=O)=O)cc1OC	6.9	4.6	-1.4	43.3*	-1.0	-10.8
O=C(OCC12CC3CC(CC(C3)C1)C2)c1ccc(NCc2cc(O)ccc2O)cc1	/	/	/	0.2	11.8*	/
COc1ccc(CNCCS(=O)(=O)NN2CCOCC2)cc1	/	/	/	0.1	16.8*	/
O=[N+]([O-])c1ccc(NC(=S)NCCc2ccccc2)cc1	-0.2	-9.4	12.7	0.0	34.6*	-26.0
CC(C)[C@H](NC(=O)c1ccccc1Cl)C(=O)OCC(=O)Nc1ccc(S(=O)(=O)N2CCOCC2)cc1	/	/	/	42.2	-0.5	/
Cc1snc(SCc2cccc(Cl)c2)c1C#N	5.9	2.8	-5.0	-0.1	20.2*	6.5
CC(C)CC#Cc1cnc2c(c1)C(=O)N([C@H](C)CO)C[C@@H](C)[C@H](CN(C)Cc1ccccn1)O2	/	/	/	0.2	/	/
Nc1ccc(C(=O)N/N=C/c2cn(Cc3ccccc3)c3ccccc23)cc1	/	-13.0	-23.2	0.1	5.7	/
Nc1ccc(Oc2ccc(N)c([N+](=O)[O-])c2)cc1[N+](=O)[O-]	/	/	/	-0.4	/	/
CCc1ccc(/C=C2\SC(=S)N(CCCC(=O)Nc3nccs3)C2=O)cc1	10.3	8.9	0.2	/	-8.7	-8.6
C[C@@H]1CN([C@H](C)CO)C(=O)c2cc(C#C[C@@H](C)O)cnc2O[C@@H]1CN(C)C(=O)c1ccccc1	/	/	/	-0.1	/	/
O=C(Cc1ccccn1)N1CC(=O)N2[C@H](C1)[C@H](c1ccc(C#CCC3CCCC3)cc1)[C@@H]2CO	/	/	/	0.1	/	/
COc1ccccc1NC(=O)Cn1nnc(-c2ccccc2NC(=O)c2cccs2)n1	-7.0	2.5	-3.3	/	3.8	-23.5
CC(=O)N(Cc1ccccc1)Cc1nc2sc(C)c(C)c2c(=O)[nH]1	-13.4	-3.0	-17.0	43.6*	-1.3	1.0
O=C(NC(C(=O)c1ccccc1)N1CCCCCC1)c1ccco1 (stereo not given)	6.6	-6.0	-2.8	-0.3	0.8	9.6
C[C@H]1CN([C@@H](C)CO)C(=O)c2cc(C#CC3(O)CCCC3)cnc2O[C@H]1CN(C)C(=O)Cc1cccnc1	/	/	/	0.4	/	/
COc1ccc(Nc2cc(C(=O)NCCCN3CCN(C)CC3)c3ccccc3n2)cc1	-19.8	-25.9	40.9*	/	1.9	-17.1
O=c1[nH]c(O)c(/C=C2\C=Nc3ccc(Br)cc32)[nH]1	-0.3	-3.9	13.8	0.0	41.5*	-2.7
O=C(Nc1ccc(Cl)cc1)c1ccc(S(=O)(=O)N2CCOCC2)cc1	-1.7	-8.7	-10.2	-0.1	14.5*	-15.9
Cc1cccc(-c2ccc([C@@H]3[C@H](CO)N4CCCCN(S(=O)(=O)c5cccs5)C[C@@H]34)cc2)c1	/	/	/	-0.4	/	/
CCOc1ccccc1NC(=O)CC1(CC(=O)N2CCOCC2)CCCC1	/	/	/	0.4	12.8*	/
O=C(Nc1cccc(Cl)c1)N[C@H]1CC[C@@H](CCNC(=O)C2CCCC2)O[C@H]1CO	/	/	/	-0.5	/	/
